Measured values as given in ChEMBL document CHEMBL4513216, “Probing the Open Global Health Chemical Diversity Library for Multistage-Active Starting Points for Next-Generation Antimalarials” (ACS Infect Dis, 2020).

Test: Toxicity liver stage against HepG2, at 10uM
Format: cell-based
Parameters: test concentration 10 uM, cell line HepG2-A16-CD81EGFP
Conditions: human, HepG2-A16-CD81EGFP cells; read-out: INHIBITION
Outline: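 Uninfected HepG2-A16-CD81EGFP cells, 3 × 10^3 per well, 1536-well, plated on prespotted compound at 10 μM final, parasite-free screening media added to match infected plates; puromycin 10 μM positive, DMSO 0.5% negative; run in parallel with 48 h PbLuc assay at 37 °C, 5% CO2; viability by CellTiter-Glo luminescence, normalized to controls.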

Row | Compound | cytotoxicity at 10 µM [%]
1 | O=C(CC1NC(N2CCc3ccccc3C2)=NC1=O)Nc1ccccc1 (stereo unspecified) | 2.96
2 | CC(C)c1nnc(NC(=O)CN2C(=O)c3ccccc3NC2C(C)C)s1 (stereo unspecified) | -10.2
3 | O=C(C1CC(=O)N(c2n[nH]c3cc(Br)ccc23)C1)N1CCSCC1 (stereo unspecified) | -1.91
4 | COCC(=O)N1CCN(c2cc(-n3cccc3)nc(C)n2)CC1 | -6.81
5 | CCOCc1ncn2c1CN(C(=O)Nc1cccc(F)c1)CC2 | 1.03
6 | CN(C)C(=O)N1CC[C@@H](O)[C@@H]1Cc1cnn(C)c1 | 7.02
7 | Cn1c(=O)[nH]c(=O)n2c(CC(=O)NCc3ccccc3)cnc12 | 7.77
8 | Cc1cnc(NC(=O)C(C)Oc2ccc3c(c2)OCO3)s1 (stereo unspecified) | -5.22
9 | CCc1nc(NCCn2cccn2)c2c(n1)c(C)nn2C | 5.97
10 | CCC(C)NC(=O)c1nn(C)c(NC(=O)c2ccccc2OC)c1F (stereo unspecified) | -6.24
11 | CCNS(=O)(=O)c1cccc(CSC)c1 | 5.5
12 | Cc1cc(C(=O)N(C)Cc2cccs2)nc(N2CCOCC2)n1 | 4.45
13 | Cc1cc(C)n(CC(=O)N2CCC(c3ccn4nccc4n3)CC2)n1 | -0.0825
14 | CCC(C)NC(=O)c1cc(S(=O)(=O)N(C)C)c(C)s1 (stereo unspecified) | -2.75
15 | Cc1cc(C)nc(Nc2nccnc2C2CCCN(C(CO)CO)C2)n1 (stereo unspecified) | 0.216
16 | CN1CCCC(c2nccnc2-c2cccc(C(F)(F)F)c2)C1 (stereo unspecified) | 7.75
17 | Cc1cnc(-c2nc(C3CCN(Cc4ccccc4C)CC3)no2)cn1 | 4.08
18 | Cc1cccc(C2CCCN(S(=O)(=O)c3cccnc3)C2)n1 (stereo unspecified) | 4.05
19 | Cc1cc(C)nc(N2CCC(c3cc(CCO)[nH]n3)C2)n1 (stereo unspecified) | 4.15
20 | Cc1cc(C2CCCN(S(=O)(=O)c3cn[nH]c3)C2)ccn1 (stereo unspecified) | -1.77
21 | CCn1ncc(CN2CCC(O)(Cn3ccc4ncccc43)CC2)c1C | -0.692
22 | O=C(O)CCc1cccc(C2CCCN2Cc2cccc(Cl)c2)n1 (stereo unspecified) | -22.6
23 | Cc1[nH]ccc1C(=O)N1CCOCC12CCCC2 | 4.14

Row | Compound | cytotoxicity at 10 µM [%]
24 | CN(CC(=O)N(C)C(c1cccnc1)c1ccc(F)c(F)c1)C1CC1 (stereo unspecified) | -3.57
25 | CCS(=O)(=O)NCCN1CCN(C(C#N)c2ccccc2)CC1 (stereo unspecified) | -4.04
26 | O=C1CCCN1CCc1nc(-c2ccsc2)no1 | -1.22
27 | CC(C)CC(NC(=O)c1ccc[nH]1)C(=O)N1CCC(CO)CC1 (stereo unspecified) | 6.74
28 | Cc1cc(C(=O)Cn2cnnc2[S+](C)[O-])cc(C)c1F (stereo unspecified) | 4.31
29 | O=C(Cn1cnc(NC(=O)c2ccccn2)n1)NCc1ccccc1 | 9.97
30 | CS(=O)(=O)CCCNC1CCCN(Cc2noc(C3CC3)n2)C1 (stereo unspecified) | 1.15
31 | CS(=O)(=O)c1ccc(OCCNCc2cccc(O)c2)cc1 | 2.21
32 | O=C(NCCOc1ncc(Cl)cc1Cl)c1cccnc1 | -3.23
33 | CCc1nnc2n1CCN(C(=O)c1cnc(-c3cccs3)s1)C2 | -3.28
34 | CC1CN(c2ccc(CNC(=O)NCCn3ccnc3)cn2)CCO1 (stereo unspecified) | 8.4
35 | O=C(CCN1CCCCCC1c1ccco1)N1CCOCC1 (stereo unspecified) | 6.14
36 | CCOC(C)C(=O)NCCNS(C)(=O)=O (stereo unspecified) | -5.29
37 | CC1CCCN1C1CCN(C(=O)c2cccc(F)c2)CC1 (stereo unspecified) | 5.93
38 | c1ccc2[nH]c(C3CCN(Cc4nnc(C5CC5)o4)CC3)cc2c1 | 3.65
39 | Cc1ncc(CNC(=O)c2oc3ccccc3c2CN(C)C)s1 | 13.5
40 | CC(C)(C)c1n[nH]c(C2CN(C(=O)c3cc(Cl)c[nH]3)CCO2)n1 (stereo unspecified) | -10.6
41 | CC1N(c2cnn(C)c2)C(=O)COC12CCN(Cc1ccoc1)CC2 (stereo unspecified) | 0.997
42 | CN1CC2(COCCN(c3ncccn3)C2)OCC1=O (stereo unspecified) | -112
43 | CS(=O)(=O)Nc1ccc(-n2c(CCCO)nc3ccccc32)cn1 | -3.14
44 | CCC(C(=O)NCC1CCN(c2cnn(C)c(=O)c2)CC1)n1cccn1 (stereo unspecified) | 6.01
45 | O[C@@]1(CNCCCNc2cccnc2)CCCN2CCCC[C@@H]21 | -3
46 | Cc1cc(CC(C)Nc2ncnc3cccc(F)c23)[nH]n1 (stereo unspecified) | 26.4

Row | Compound | cytotoxicity at 10 µM [%]
47 | NC(=O)c1ccc(C2CCCN2C(=O)Cn2nc3ccccc3n2)s1 (stereo unspecified) | 9.15
48 | Cc1[nH]c(=O)[nH]c(=O)c1CN1CCCC(CCc2ccccc2F)C1 (stereo unspecified) | -4.19
49 | Cc1nsc(NC(=O)NC2CCCOC2)n1 (stereo unspecified) | 16
50 | Cc1cccc(CN2C[C@@H](CN3CCCN(C)CC3)[C@@H](CO)C2)n1 | -7.57
51 | Cc1cc(C)nc(N2CCN(Cc3cc4n(n3)CCNC4)CC2)n1 | -8.46
52 | CCN(CC)CCn1cnc(-c2ccccc2)c1-c1cnc(C)s1 | 3.33
53 | CCCC1CCN(C(=O)c2coc(COc3ccc(OC)cc3)n2)C1 (stereo unspecified) | -0.551
54 | CCc1oc(C(=O)N2CCC(N(CC)C(C)=O)C2)cc1CN(CC)CC (stereo unspecified) | 8.31
55 | CN(C)C(=O)c1coc(COc2ccccc2)n1 | -7.3
56 | Cc1ccc(C(C(=O)NCc2n[nH]c(N)n2)N(C)C)cc1 (stereo unspecified) | 0.529
57 | CCCc1nc(N2CC[C@@H](c3ccc4c(c3)OCO4)[C@H](O)C2)no1 | -9.87
58 | c1cc(-c2ccn(CCN3CCCC3)n2)cc(-c2nccs2)c1 | -8.96
59 | CCCN1CCN(C(=O)c2cnccc2C)[C@H]2CS(=O)(=O)C[C@H]21 | -1.7
60 | O=C(O)CN1CCc2onc(C(c3ccccc3)c3ccccc3)c2C1 | -0.849
61 | CN(Cc1cc2cc(F)ccc2[nH]1)C(=O)C1CC(=O)N(C(C)(C)C)C1 (stereo unspecified) | 0.993
62 | CN1CC2(CCCN(Cc3nnc(-c4cccc(F)c4)o3)C2)OC1=O (stereo unspecified) | -1.66
63 | CC(C)c1noc(CN2CCC3(CCCO3)CCC2=O)n1 (stereo unspecified) | 0.145
64 | CC(C)c1nn(C)c(N(C)C)c1CNCc1ccc2c(c1)OCCO2 | -12.6
65 | Cc1ccc(OCCN2CCC(c3ccnn3CCO)CC2)cc1 | -3.29
66 | CCN1CCOC(CNCc2ccccc2OCc2ccncc2)C1 (stereo unspecified) | -8.57
67 | CC(=O)N1CCCN(C(=O)c2ccc(Cn3ccccc3=O)o2)CC1 | -1.4
68 | Cc1ccc(CC(=O)N2CCOCC2c2ncon2)cc1 (stereo unspecified) | -2.03
69 | CC(C(=O)N1CCCN(Cc2ccc(C#N)cc2)CC1)n1cccn1 (stereo unspecified) | -5.6

Row | Compound | cytotoxicity at 10 µM [%]
70 | CCN1CCN(C2CCN(Cc3nc(CCOC)no3)CC2)C1=O | -9.44
71 | Cn1c(NCC(O)c2ccc(Cl)cc2)c(C#N)c(=O)n(C)c1=O (stereo unspecified) | -3.27
72 | Cc1cc(C)n(C2CCCN(C(=O)Cc3cccc(F)c3)C2)n1 (stereo unspecified) | -8.09
73 | Cc1nc(CN2CCCC(NCCCOc3ccc(F)cc3)C2)no1 (stereo unspecified) | -7.03
74 | CN(CC(=O)NC1(C)CCS(=O)(=O)C1)Cc1ccc(Br)cc1 (stereo unspecified) | -1.4
75 | Cn1cc(CCC(=O)N2CCCC(n3cncn3)C2)cn1 (stereo unspecified) | -15.1
76 | Cc1ccc(C)c(S(=O)(=O)CCN2CCc3c(ncn3C)C2)c1 | -12.5
77 | Cc1cccnc1NC(=O)NCc1cccnc1OC(C)C | -8.75
78 | Cc1cc(CN(Cc2cccs2)CC2CCCO2)on1 (stereo unspecified) | -10.1
79 | CCCc1n[nH]c(C2CN(C(=O)CCn3ccccc3=O)CCO2)n1 (stereo unspecified) | -0.438
80 | Cc1nn(C)c(N(C)C)c1CNCc1cccnc1OC(C)C | -0.924
81 | Cc1ccc(N2CCCC(NCc3ccccn3)C2)nn1 (stereo unspecified) | 0.301
82 | O=C(NCCn1ccnc1)N1CCN(Cc2ccsc2)CC1 | -15.3
83 | COC(=O)c1cccn1C1CCN(S(=O)(=O)c2ccccc2)CC1 | -11.1
84 | O=C(COc1ccccc1Cl)N1CCCC(n2ccnc2)C1 (stereo unspecified) | -21.9
85 | CC(Cn1cccn1)NC(=O)NCc1ccc(S(C)(=O)=O)cc1 (stereo unspecified) | 3.64
86 | O=C(CCc1ccsc1)N1CCC(N2CCNC2=O)CC1 | -0.546
87 | Cc1cn2c(n1)CCC(NC(=O)c1csc(C(C)C)n1)C2 (stereo unspecified) | -16.4
88 | CC(C)c1cc(NC(=O)CN2CCCC2Cn2cccn2)on1 (stereo unspecified) | -8.35
89 | CCc1noc(C)c1C(=O)N1CCCC1Cn1cc(C)cn1 (stereo unspecified) | -6.46
90 | CC(C)c1nn(C)c(N2CCOCC2)c1CN[C@H](C)CO | -7.67
91 | Cc1nc(CN(Cc2cccs2)C2CCS(=O)(=O)C2)oc1C (stereo unspecified) | -6.46
92 | Cc1cnn(CC2CCCN2C(=O)c2cc3ccccc3[nH]2)c1 (stereo unspecified) | -0.433

Row | Compound | cytotoxicity at 10 µM [%]
93 | CCS(=O)(=O)N1CC[C@H]2CO[C@H](CN(C)C)[C@H]2C1 | -72
94 | CCn1cc2c(n1)CN(CC1CC1)CC2COCC1CC1 (stereo unspecified) | -1.26
95 | CCS(=O)(=O)N1CCc2c(nc(C3CCCN3)nc2NC)C1 (stereo unspecified) | -10.2
96 | CNC(=O)CN1CCCC12CCN(Cc1c[nH]cn1)CC2 | 0.312
97 | COCCC(=O)N1CCCC2(CCCN2Cc2ccccc2F)C1 (stereo unspecified) | 8.01
98 | O=S(=O)(c1cccs1)N1Cc2nc(CN3CCCCC3)oc2C1 | -121
99 | COCC1CN(c2ncc(F)cn2)Cc2cnn(C)c21 (stereo unspecified) | 4.02
100 | Cn1ccnc1CN1CCc2onc(COCC3CC3)c2C1 | 6.86
101 | Cc1cccc(C(=O)N2C[C@@H](C)[C@@]3(CCN(c4ccsc4)C3=O)C2)n1 | -78.9
102 | Cc1ncnc2c1CCN(C(=O)c1ccncc1)CC2 | 12
103 | CCC(C)N1Cc2c(C(=O)N3CCOCC3)nn(C)c2C1 (stereo unspecified) | -95.9
104 | O=S(=O)(C1CC1)N1CCC2(CCCN(c3ncccn3)C2)C1 (stereo unspecified) | -4.02
105 | O=C(c1cccs1)N1CC[C@@H](N2CCOCC2)[C@@H]1Cc1ccccc1 | -81.6
106 | N#Cc1cccc(CN2C[C@H](OCC3CCOCC3)[C@H]3COC[C@H]32)c1 | -0.82
107 | CN(C)CCNC(=O)c1cc(-c2cnc(N3CCOCC3)nc2)cn1C | -78.2
108 | Cc1cccc(N2CCC3(CCN(C(=O)c4cccnc4)CC3)C2)n1 | -0.482
109 | Cn1ccnc1CN1CCN2C[C@H](OCc3cccnc3)C[C@H]2C1 | -1.29
110 | CC(C)CNC(=O)[C@H]1C[C@H]2CN(C(=O)Nc3ccc(F)cc3)C[C@@H]1O2 | 0.428
111 | Cc1cc(C)c(Cn2cncn2)cc1CN1CC[C@@H]2CC[C@H](C1)N2 | -3.96
